# In ChEMBL document CHEMBL1134762, “Synthesis and antibacterial evaluation of certain quinolone derivatives” (2001):
# Key:
# Format in all cases: functional
# Staphylococcus aureus = assay: Antibacterial activity against methicillin-resistant Staphylococcus aureus
# Method in brief: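 Broth dilution MIC against MRSA in Mueller-Hinton broth with 1-5 × 10^5 CFU/mL inoculum. Compounds were serially diluted in DMSO (final DMSO 1%, top concentration 300 µM) and incubated 20-72 h at 37 °C. MIC was read by visual turbidity or microscopy. Vehicle and reference agents served as controls; run in duplicate.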
# Enterococcus faecalis = assay: Antibacterial activity tested against vancomycin-resistant Enterococcus faecalis
# Method in brief: (§1)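 Broth MIC against clinical isolates (S. pneumoniae, VRE E. faecalis) in tryptic soy broth with 7% calf serum, inoculum 1-5 × 10^5 CFU/mL. DMSO serial dilutions gave 1% final DMSO and a 300 µM highest concentration. Plates were incubated 20-72 h at 37 °C and read by turbidity or microscopy. Vehicle and reference controls were included; run in duplicate.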
# Streptococcus pneumoniae = assay: Antibacterial activity tested against ampicillin and erythromycin-resistant Streptococcus pneumoniae; method in brief: as §1
SMILES,MIC (Staphylococcus aureus) [µM],MIC (Enterococcus faecalis) [µM],MIC (Streptococcus pneumoniae) [µM]
COc1ccc(/C(CN2CCN(c3cc4c(cc3F)c(=O)c(C(=O)O)cn4-c3ccc([N+](=O)[O-])cc3F)CC2)=N/O)cc1,0.34,5.27,1.31
CCn1cc(C(=O)O)c(=O)c2cc(F)c(N3CCN(C/C(=N\OC)c4ccc(Cl)cc4)CC3)c(F)c21,> 200,> 200,> 200
CCn1cc(C(=O)O)c(=O)c2cc(F)c(N3CCNCC3)c(F)c21,2.31,18.5,18.5
CCn1cc(C(=O)O)c(=O)c2cc(F)c(N3CCN(C/C(=N\N)c4ccc(F)cc4)CC3)cc21,1.66,26.6,26.6
CCn1cc(C(=O)O)c(=O)c2cc(F)c(N3CCN(C/C(=N/NC(N)=O)c4ccccc4)CC3)cc21,3.15,25.3,25.3
COc1ccc(C(=O)CN2CCN(c3cc4c(cc3F)c(=O)c(C(=O)O)cn4-c3ccc(N)cc3F)CC2)cc1,0.55,5.47,1.82
CCn1cc(C(=O)O)c(=O)c2cc(F)c(N3CCN(CC(=O)c4ccc(OC)cc4)CC3)c(F)c21,0.62,> 200,> 200
CCn1cc(C(=O)O)c(=O)c2cc(F)c(N3CCN(C/C(=N\O)c4ccc(OC)cc4)CC3)c(F)c21,0.2,3.12,6.25
COc1ccc(C(=O)CN2CCN(c3cc4c(cc3F)c(=O)c(C(=O)O)cn4-c3ccc([N+](=O)[O-])cc3)CC2)cc1,5.58,> 200,> 200
COc1ccc(/C(CN2CCN(c3cc4c(cc3F)c(=O)c(C(=O)O)cn4-c3ccc(N)cc3F)CC2)=N/O)cc1,0.53,5.32,1.77
CCn1cc(C(=O)O)c(=O)c2cc(F)c(N3CCN(C/C(=N/N=C(/N)S)c4ccccc4)CC3)c(F)c21,0.74,> 200,> 200
CCn1cc(C(=O)O)c(=O)c2cc(F)c(N3CCN(CC(=O)c4ccc(Cl)cc4)CC3)cc21,> 200,> 200,> 200
CCn1cc(C(=O)O)c(=O)c2cc(F)c(N3CCNCC3)cc21 [NORFLOXACIN],4.89,9.8,19.6
CCn1cc(C(=O)O)c(=O)c2cc(F)c(N3CCN(C/C(=N\O)c4ccc(Cl)cc4)CC3)c(F)c21,0.59,19.8,19.8
CCn1cc(C(=O)O)c(=O)c2cc(F)c(N3CCN(C/C(=N\O)c4ccc(Cl)cc4)CC3)cc21,> 200,> 200,> 200
COc1ccc(C(=O)CN2CCN(c3cc4c(cc3F)c(=O)c(C(=O)O)cn4-c3ccc([N+](=O)[O-])cc3F)CC2)cc1,2.7,43.2,5.41
CCn1cc(C(=O)O)c(=O)c2cc(F)c(N3CCN(CC(=O)c4ccccc4)CC3)c(F)c21,1.71,13.7,13.7

SMILES,MIC (Staphylococcus aureus) [µM],MIC (Enterococcus faecalis) [µM],MIC (Streptococcus pneumoniae) [µM]
Nc1ccc(-n2cc(C(=O)O)c(=O)c3cc(F)c(N4CCNCC4)cc32)c(F)c1,0.97,15.6,3.9
CCn1cc(C(=O)O)c(=O)c2cc(F)c(N3CCN(CC(=O)c4ccc(OC)cc4)CC3)cc21,6.7,> 200,> 200
CCn1cc(C(=O)O)c(=O)c2cc(F)c(N3CCN(C/C(=N/N=C(/N)S)c4ccccc4)CC3)cc21,1.53,12.2,24.5
CCn1cc(C(=O)O)c(=O)c2cc(F)c(N3CCN(C/C(=N\O)c4ccc(OC)cc4)CC3)cc21,0.41,3.23,13
CCn1cc(C(=O)O)c(=O)c2cc(F)c(N3CCN(C/C(=N\O)c4ccc(F)cc4)CC3)c(F)c21,0.61,2.05,6.14
CCn1cc(C(=O)O)c(=O)c2cc(F)c(N3CCN(C/C(=N/NC(N)=O)c4ccccc4)CC3)c(F)c21,0.39,6.11,6.11
O=C(O)c1cn(-c2ccc([N+](=O)[O-])cc2F)c2cc(N3CCNCC3)c(F)cc2c1=O,7.27,29,0.46
CCn1cc(C(=O)O)c(=O)c2cc(F)c(N3CCN(C/C(=N\O)c4ccc(F)cc4)CC3)cc21,2.13,> 200,> 200
CCn1cc(C(=O)O)c(=O)c2cc(F)c(N3CCN(C/C(=N\OC)c4ccc(OC)cc4)CC3)cc21,1.57,12.6,12.6
CCn1cc(C(=O)O)c(=O)c2cc(F)c(N3CCN(C/C(=N\OC)c4ccc(Cl)cc4)CC3)cc21,,> 200,> 200
O=C(CN1CCN(c2cc3c(cc2F)c(=O)c(C(=O)O)cn3-c2ccc([N+](=O)[O-])cc2)CC1)c1ccc(F)cc1,> 200,> 200,> 200
CCn1cc(C(=O)O)c(=O)c2cc(F)c(N3CCN(CC(=O)c4ccccc4)CC3)cc21,7.15,> 200,> 200
O=C(O)c1cn(-c2ccc([N+](=O)[O-])cc2)c2cc(N3CCN(C/C(=N\O)c4ccc(F)cc4)CC3)c(F)cc2c1=O,> 200,> 200,> 200
CCn1cc(C(=O)O)c(=O)c2cc(F)c(N3CCN(C/C(=N\O)c4ccccc4)CC3)cc21,0.44,> 200,> 200
CCn1cc(C(=O)O)c(=O)c2cc(F)c(N3CCN(CC(=O)c4ccc(F)cc4)CC3)cc21,6.87,> 200,> 200
COc1ccc(/C(CN2CCN(c3cc4c(cc3F)c(=O)c(C(=O)O)cn4-c3ccc([N+](=O)[O-])cc3)CC2)=N/O)cc1,1.36,21.7,10.9
